Sampled rows, rich in hits. Any-hit rate of the full collection: about 1.1%.
GSK3beta inhib = human GSK3beta kinase inhibitors, primary screen, biochemical, cell-free homogeneous, HTS. activity score (negative = inhibition), % at 10 µM. actives 0.038% (n = 300,000). Glycogen synthase kinase-3 beta (Homo sapiens), P49841. GST-GSK3beta kinase, ADP-Glo luminescence, 60 min; active compounds read low;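 active = more than half of replicate wells score below -50%, meaning over 50% inhibition versus plate controls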;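 also: 0% = median DMSO wells and -100% = median GW8510 positive control wells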
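Test system: GST-fused GSK3beta enzyme, cell-free | Quantity: 1.6 ng GST-GSK3beta enzyme per well | Reagent: 25 µM ATP with peptide substrate | Schedule: 60 min enzyme reaction, room temperature | Signal: Luminescent ADP-Glo measurement of ADP formed | Read-out basis: Score relative to plate controls | Control set: DMSO and 20 µM GW8510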
GSK3 alpha inh = blockers of GSK3A enzyme activity – biochemical, luminescence, cell-free homogeneous, HTS, primary screen; GSK-3 alpha kinase, ADP-Glo luminescence, 60 min; Glycogen synthase kinase-3 alpha (Homo sapiens), P49840; actives 0.1% (n = 320,000); inhibition, % at 10 µM;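 active = more than half of replicates show inhibition above 20%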;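 also: GST-tagged GSK-3 alpha with peptide substrate and 25 µM ATP; 0% = DMSO neutral wells and 100% = GW8510 positive control wells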
Target sequence (P49840 whole entry, looked up): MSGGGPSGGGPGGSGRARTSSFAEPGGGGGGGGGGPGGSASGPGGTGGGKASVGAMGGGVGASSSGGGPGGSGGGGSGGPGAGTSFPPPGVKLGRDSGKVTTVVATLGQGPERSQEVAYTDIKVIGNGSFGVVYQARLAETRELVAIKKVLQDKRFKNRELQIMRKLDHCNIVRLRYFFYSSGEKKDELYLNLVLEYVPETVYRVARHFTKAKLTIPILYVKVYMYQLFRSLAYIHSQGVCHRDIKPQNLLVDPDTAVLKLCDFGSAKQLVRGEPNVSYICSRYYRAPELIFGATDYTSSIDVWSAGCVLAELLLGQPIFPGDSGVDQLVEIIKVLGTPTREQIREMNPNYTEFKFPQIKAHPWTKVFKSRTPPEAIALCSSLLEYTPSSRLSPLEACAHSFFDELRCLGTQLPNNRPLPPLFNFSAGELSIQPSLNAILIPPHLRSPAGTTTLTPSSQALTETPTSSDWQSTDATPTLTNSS
SR-BI DiI inh = inhibitors of SR-BI mediated HDL lipid uptake, primary screen, ldlA[mSR-BI] cells, fluorescence, single point | AID 488896, 2010 | inhibition, % at 12.5 µM | ldlA[mSR-BI] CHO cells, DiI-HDL uptake fluorescence, 3 h | actives 0.96% (n = 320,000);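 active = mean replicate inhibition of at least 70% and a set share of replicates each scoring 70 or more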;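 also: 0% = median of neutral control wells and 100% = median of positive control wells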
CDK5 p35 inh = inhibitors of human CDK5/p35 kinase, primary screen, biochemical, single concentration. inhibition, % at 10 µM. Recombinant CDK5/p35, ADP-Glo luminescence, 60 min. Cyclin-dependent kinase 5 (Homo sapiens) + Cyclin-dependent kinase 5 activator 1 (Homo …. AID 488839, 2010. actives 0.01% (n = 330,000);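 active = highest replicate inhibition of at least 50% and at least 75% of replicates reaching 50%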;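 also: plate controls were DMSO neutral control for no effect and GW8510 at 10 µM for full effect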
SR-BI uptake up = activators of SR-BI mediated DiI-HDL uptake, primary screen, ldlA[mSR-BI] CHO cells, DiI fluorescence. 3 h; 100 = double the neutral-control signal. actives 0.096% (n = 320,000). activation, % at 12.5 µM;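 active = mean replicate activation of at least 60% and every replicate at or above 60%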;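 also: 0% = median plate neutral-control signal and 100% = twice that signal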
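Material: SR-BI-overexpressing, LDLR-lacking CHO cells; schedule: compound exposure 3 h, 37 °C; reagent: DiI-labelled HDL at 10 µg/mL final; technique: bottom-read fluorescence, 550/595 nm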
* hit, by the source's call; / = not tested or not shown.

SMILES	GSK3beta inhib	GSK3 alpha inh	SR-BI DiI inh	CDK5 p35 inh	SR-BI uptake up
CCOC(=O)CSc1ccc2nnc(-c3cccs3)n2n1	-61*	61*	5	0	-5
Cc1cc(CNC(=O)C2CCC(=O)N(CCc3cccc(F)c3)C2)on1 (configuration not stated)	2	0	-7	-1	7
CCOc1ccccc1NC(=O)CCCNC(=O)Cn1cnc2sc(C)c(C)c2c1=O	-4	-1	72*	-10	-72
COc1cccc(CC(=O)N2CCN(c3ccccc3[N+](=O)[O-])CC2)c1	-4	0	2	-2	-2
Cc1nnc(-c2ccccc2)c(=O)n1/N=C/c1c(O)ccc2ccccc12	2	0	120*	0	-120
Cc1ccc(C(=O)NNC(=O)C2CCN(S(=O)(=O)c3ccc(C)cc3)CC2)cc1	1	-1	21	0	-21
C=CCCC(=O)Nc1nc(C)c(-c2csc(Nc3ccccc3OC)n2)s1	-1	-1	71*	0	-71
COc1ccc(C(=O)N/N=C(\C)CC(=O)Nc2ccc(N(C)C)cc2)c(OC)c1	1	1	49	0	-49
O=C(Nc1cc(Cl)cc(Cl)c1)c1cccc(OC(F)F)c1	-20	1	74*	-3	-74
Cc1ccc(NC(=O)C2(NC(=O)c3ccccn3)CCCCC2)cc1Br	-2	0	-1	-2	1
Cc1ccc(-c2cc(C(=O)N/N=C/c3c[nH]c4ccccc34)[nH]n2)cc1	-8	/	89*	3	-89
Cc1ccc(NC(=O)c2ccc3ccccc3n2)cc1S(=O)(=O)N1CCOCC1	6	0	95*	-1	-95
O=C(N/N=C/c1cn(-c2cccs2)nc1-c1ccccc1)c1ccccc1O	-1	0	86*	0	-86
CC(C)C(=O)Nc1ccc(C(=O)Nc2ccc(Br)cc2F)cc1	1	0	23	1	-23
O=C(NNC(=O)c1ccccc1F)c1ccc(NS(=O)(=O)c2ccc(F)cc2)cc1	/	/	-1	-3	1
O=C(NN=Cc1ccccc1OC(F)F)c1cccc(S(=O)(=O)N2CCCC2)c1	/	-9	72*	-1	-72
COc1ccc(Cl)cc1CC=NNC(=O)c1ccncc1	/	/	-3	1	3
COc1ccc(C(=O)NCC(=O)N/N=C/C(C)=C/c2ccco2)cc1OC	4	-2	85*	0	-85
O=C(N/N=C/c1ccc(F)cc1)c1cc(-c2ccccn2)nc2ccccc12	/	/	30	1	-30
O=C(CN1CCN(CC(=O)Nc2ccccc2F)CC1)Nc1cccc(F)c1	3	/	1	0	-1
CCOc1ccc(C(C)=O)cc1CSc1nnc(-c2ccoc2C)n1N	3	-1	71*	1	/
Cc1ccc(N=Nc2ccc(O)c(/C=N\NC(=O)c3ccc(N)cc3)c2)cc1C	-2	0	115*	1	-115
Cc1ccc(C(=O)N/N=C\c2sccc2C)cn1	2	/	-3	2	3
O=C(c1ccc2c(c1)OCO2)C1CCCN(C2CCN(CCc3ccccc3)CC2)C1 (configuration not stated)	1	-1	-6	0	6
Oc1ccc(C[C@H]2CNC(=S)N2CC2CCCN2C[C@H](Cc2ccccc2)N2C[C@H](Cc3ccc(O)cc3)N(CCc3ccccc3)C2=S)cc1 (some centres not stated)	/	/	-108	0	108*
SMILES	GSK3beta inhib	GSK3 alpha inh	SR-BI DiI inh	CDK5 p35 inh	SR-BI uptake up
Cc1c(C)c(C)c(S(=O)(=O)Nc2ccc3[nH]c(=O)[nH]c3c2)c(C)c1C	1	-3	8	-1	-8
COc1cc(/C=C(\NC(=O)c2ccccc2)C(=O)NC(C(=O)O)c2ccccc2)cc(OC)c1OC (configuration not stated)	1	0	-2	0	2
C=CCn1c2ccccc2c(=O)c2cc(C#Cc3cc(OC)cc(OC)c3)ccc21	/	-1	87*	-2	-87
CCN(CC)C(=O)Cn1cc(C(=O)C(=O)NCCCn2ccnc2)c2ccccc21	1	0	-26	-2	26
COc1cccc(OCC(=O)Nc2cc(Cl)ccc2Oc2ccccc2)c1	1	/	87*	1	-87
Cc1ccc(-c2nnc3ccc(SC(C)C(=O)O)nn23)cc1 (configuration not stated)	-26	38	-21	3	21
O=C(c1cnn2c(C(F)F)cc(-c3ccccc3)nc12)N1CCN(Cc2ccc3c(c2)OCO3)CC1	1	-2	78*	0	/
CCCCC(=O)Nc1nc(C)c(-c2csc(Nc3ccccc3OC)n2)s1	-3	2	60	1	-60
COc1ccc(C(=O)OC2C(OC)OCC(O)C2O)cc1 (configuration not stated)	/	/	-12	0	12
CCNCC(=O)N1c2ccccc2CCc2ccc(NC(=O)OC(C)C)cc21	-1	2	-10	-2	10
NC(=O)c1cc([N+](=O)[O-])ccc1NCc1cccc([N+](=O)[O-])c1	/	44	10	7	-10
O=C(COC(=O)c1ccc2c(=O)n3c(nc2c1)CCC3)NC1CCS(=O)(=O)C1 (configuration not stated)	-6	0	16	-1	-16
Cc1ccc(S(=O)(=O)N(C(=O)c2ccncc2)c2ccc(OC(=O)c3ccncc3)c3ccccc23)cc1	-6	-3	-430	1	430*
CC1=NN(c2ccccc2)C(=O)/C1=C/c1cc(C)n(C2CC2)c1C	-2	-6	72*	2	-72
COc1ccc(Cl)cc1NC(=O)CNCc1cccs1	1	0	37	0	-37
CC(=O)Nc1sc(/C(C#N)=C\c2cccc(Cl)c2)nc1-c1ccc(C)cc1	5	-3	82*	-1	-82
CCOC(=O)C(NC(C)=O)C(=O)Nc1ccc(C)cc1C (configuration not stated)	0	0	-14	-1	14
COc1ccc(OC)c(NC(=O)/C=C/c2ccccc2[N+](=O)[O-])c1	-1	1	86*	1	-86
NS(=O)(=O)c1ccc(CCNC(=O)c2cc(-c3ccccc3)nc3ccccc23)cc1	-3	1	80*	-2	-80
